Only some compounds are listed: those with a hit (about 3.5% of all), similar ones and a draw of the others.
RGS4 act – potentiators or activators of RGS4; B-score at 10 µM; HEK293 M3R/inducible RGS4, carbachol calcium flux Fluo4; hits give low values; hit rate 0.92% among 310,000;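 active = B-score of the integrated calcium signal more than 4 SD below the library mean, with starting fluorescence not abnormally high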;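 note: negative B-score means reduced calcium response which marks RGS4 activation or potentiation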
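System: HEK293 FlpIn-TREx cells, stable M3R, doxycycline-inducible RGS4. Timing: overnight RGS4 induction, 30 min dye load 37 °C, 20 min compound RT. Also added: carbachol, ECmax concentration. Measured by: Fluo4 fluorescence kinetic imaging of calcium. Evaluation: integrated calcium ratio converted to B score.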
MrgX1 antag – blocks BAM8-22 activation of human MrgX1 receptor. MRGX1-HEK293 calcium flux, Fluo-4, BAM8-22 antagonism; hits give low values. B-score at 10 µM. hit rate 1.3% among 310,000;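 active = calcium-response B-score plate-corrected more than 3 library SD below zero, starting fluorescence within 5 deviations, no agonist response on first addition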;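 note: peak minus trough fluorescence over baseline after final BAM8-22 challenge near maximal dose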
Target sequence (Q96LB2 whole entry, looked up): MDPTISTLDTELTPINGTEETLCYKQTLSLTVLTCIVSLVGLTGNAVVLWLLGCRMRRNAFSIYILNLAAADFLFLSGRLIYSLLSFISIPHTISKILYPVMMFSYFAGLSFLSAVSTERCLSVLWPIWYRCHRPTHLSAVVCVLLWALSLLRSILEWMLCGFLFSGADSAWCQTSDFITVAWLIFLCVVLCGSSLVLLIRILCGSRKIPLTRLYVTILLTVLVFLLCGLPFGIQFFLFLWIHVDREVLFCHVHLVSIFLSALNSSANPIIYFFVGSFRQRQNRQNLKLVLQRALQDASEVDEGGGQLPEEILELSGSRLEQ
RGS4 block – human RGS4 inhibition. HEK293 M3R/RGS4 inducible, Fluo-4 calcium flux; hits give high values; triggered by carbachol at its EC20. P49798. hit rate 0.45% among 310,000. B-score at 10 µM;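 active = B-score, a plate-corrected calcium signal, over three deviations above library mean, with baseline fluorescence within five deviations of library mean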;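 note: RGS4 expression induced by doxycycline in cells with stable M3 receptor; B-score is computed from the integrated fluorescence ratio over baseline after carbachol; higher B-score means a larger calcium signal and so more RGS4 inhibition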
Target sequence (P49798 whole entry, looked up): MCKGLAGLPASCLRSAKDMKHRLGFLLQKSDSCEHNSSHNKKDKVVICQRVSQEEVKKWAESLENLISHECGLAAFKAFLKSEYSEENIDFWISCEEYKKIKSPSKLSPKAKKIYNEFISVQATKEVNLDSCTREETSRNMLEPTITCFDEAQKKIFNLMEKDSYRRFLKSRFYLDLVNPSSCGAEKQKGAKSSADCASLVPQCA
MrgX1 ag – activates human MrgX1 receptor signaling; Q96LB2; MrgX1-HEK293 cells, Fluo-4 calcium fluorescence, agonist mode; hits give high values; B-score at 10 µM; hit rate 0.44% among 310,000; AID 588627;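 active = calcium response B-score plate-corrected fluorescence ratio at least 3 library SD, with starting fluorescence B-score inside 5 SD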
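System – MrgX1-expressing HEK293 cells · Incubation – cells plated overnight, dye loaded 0.5 h 37 °C, 0.5 h room temperature · Technique – kinetic Fluo-4 NW fluorescence of intracellular calcium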
MrgX1 PAM – human MrgX1 positive allosteric modulation, primary screen. Q96LB2. MrgX1-HEK293, Fluo-4 calcium flux, FDSS; hits give high values. B-score at 10 µM. hit rate 0.63% among 310,000. AID 588675;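 active = plate-corrected calcium response at least 3 library SD above typical, normal starting fluorescence, not activating the receptor alone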;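 note: compound read alongside a low EC10 to EC30 dose of BAM8-22 agonist; peak minus trough fluorescence over baseline measured at the second addition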
RGS4 block valid – RGS4 inhibitor validation | shares compounds with RGS4 block | HEK293 M3R/RGS4, carbachol calcium Fluo-4 fluorescence; carbachol added at its EC20; 0 = buffer wells, 100 = carbachol control | calcium response, % at 10 µM | hit rate 65% among 1,700;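 active = duplicate-averaged calcium response above the buffer-only control mean plus 5 SD of those controls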;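 note: integrated fluorescence ratio F max minus min over baseline F0; higher response in RGS4-induced cells means RGS4 inhibition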
RGS4 uninduced – non-induced cell nonspecific activity of RGS4 inhibitors | hit rate 20% among 1,900 | activity (percent), % at 10 µM | AID 493000 | HEK293 M3R non-induced, carbachol calcium Fluo-4; submaximal (EC20) carbachol stimulus; buffer wells 0%, carbachol control wells 100% | shares compounds with RGS4 block; call rule not given here;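 note: RGS4 induction absent so cells express M3R without RGS4; higher means more calcium signal and flags a non-specific hit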
M3R basal Ca ctr – second RGS4 inhibitor counter-screen in uninduced cells lacking carbachol; shares compounds with RGS4 block; HEK293 M3R/RGS4 non-induced, Fluo-4 calcium, no carbachol; normalised: buffer wells 0%, carbachol wells 100%; calcium response (agonist-mode artifact), % at 10 µM; hit rate 22% among 1,900;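 active = duplicate-averaged calcium rise in uninduced cells above buffer wells' mean plus 5 SD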
A number is an active result; . = inactive; / = not tested or not shown.

SMILES	RGS4 act	MrgX1 antag	RGS4 block	MrgX1 ag	MrgX1 PAM	RGS4 block valid	RGS4 uninduced	M3R basal Ca ctr
COc1ccc(S(=O)(=O)Nc2c(C)ccc3nsnc23)cc1OC	.	.	.	.	.	/	/	/
N#CC1(c2ccccc2)CCC(=NO)CC1 (configuration not stated)	.	.	.	.	.	/	/	/
C/C(=N\N=C1\NC(=O)C(CC(=O)Nc2ccc(C)c(Cl)c2)S1)C(C)(C)C (configuration not stated)	.	.	7.5	.	.	70%	.	.
COC(=O)CCNC(=O)c1nn(Cc2ccccc2)c(=O)c2ccccc12	.	.	.	.	.	/	/	/
O=[N+]([O-])c1ccc(/C([O-])=C(/C(=S)NCc2ccco2)[n+]2ccccc2)cc1	.	.	.	.	.	/	/	/
Cc1ccc(C(=O)N2CCCCC2)cc1S(=O)(=O)N1CCOCC1	.	.	.	.	.	/	/	/
CC1CCN(C(=O)c2ccc3c(Cl)c4c(nc3c2)CCCC4)CC1	.	.	.	.	.	/	/	/
COc1ccc(Oc2ncccc2[N+](=O)[O-])cc1	.	.	13	.	.	.	.	.
O=c1c2ccccc2nc(/C=C/c2ccc([N+](=O)[O-])cc2)n1CCCO	.	.	.	.	.	/	/	/
OCC1(Cc2cccc(Cl)c2)CCCN(Cc2cnn(-c3ccccc3)c2)C1 (configuration not stated)	.	.	.	.	.	/	/	/
CC(C)Oc1cccc(C(=O)C2CCCN(C(=O)c3ccc4c(c3)OCO4)C2)c1 (configuration not stated)	.	.	.	.	.	/	/	/
Cc1cc(C(=O)CSc2n[nH]c(N)n2)c(C)n1-c1ccc2c(c1)OCO2	.	.	.	.	.	/	/	/
COc1ccc(CCC(=O)NCCS(=O)(=O)N2CCN(c3ccccc3OC)CC2)cc1	.	.	.	.	.	/	/	/
COc1ccc(OC)c(C(C[N+](=O)[O-])c2c(C)cc3ccccn23)c1 (configuration not stated)	.	.	.	.	.	.	.	.
CN(C)C(=O)c1cn(-c2ccccc2)nc1-c1cc2ccccc2oc1=O	.	.	.	.	.	/	/	/
CC1=C(C(=O)c2ccccc2)C(c2cccc([N+](=O)[O-])c2)NC(=S)N1 (configuration not stated)	.	.	10.4	.	.	23.0%	33.0%	.
Cc1cc(Cl)ccc1N(CC(=O)N=Nc1c(O)[nH]c2ccccc12)S(C)(=O)=O	.	.	4.93	.	.	5.5%	.	.
OCC1OC(n2cnc3c(NC4CCCCC4)ncnc32)C(O)C1O (configuration not stated)	.	.	.	.	.	/	48%	.
O=C(c1cccnc1)C1CCCN(Cc2nc(Cc3ccccc3)no2)C1 (configuration not stated)	.	.	.	.	.	/	/	/
NC(=S)N/N=C/c1ccc(-n2nncc2-c2ccc(Cl)cc2)cc1	.	.	39	.	.	23%	64%	.
CC(C)NC(=O)c1cnc(N2CCN(c3ccccn3)CC2)c2ccccc12	.	.	.	.	.	/	/	/
Oc1[nH]c2ccc(Br)cc2c1N=NC(=S)Nc1ccc(F)cc1	.	.	7.28	.	.	11.5%	.	.
O=c1oc2cc(O[C@@H]3OC[C@@H](O)[C@H](O)[C@H]3O)ccc2c2ccccc12	.	.	.	.	.	/	/	/
Cc1ccc(-c2cc(C(F)F)nc(NCc3cccnc3)n2)cc1	.	.	7.7	.	.	.	.	.
CCOc1ccccc1OC(=O)CN1C(=O)c2ccccc2C1=O	.	.	.	.	.	/	/	/
SMILES	RGS4 act	MrgX1 antag	RGS4 block	MrgX1 ag	MrgX1 PAM	RGS4 block valid	RGS4 uninduced	M3R basal Ca ctr
Cc1ccc(-c2nn(-c3ccccc3)cc2/C=N/n2c(-c3ccncc3)n[nH]c2=S)cc1	.	.	.	.	.	.	.	.
O=C(CN1CCCCCC1)NC(c1ccccc1)c1ccccc1	.	.	.	.	.	/	/	/
CCC(CC)C(=O)Nc1cccc(-c2ccc3nncn3n2)c1	.	.	.	.	.	/	/	/
COc1ccc(/C=C/C(=O)c2ccc3c(c2)OCCO3)cc1[N+](=O)[O-]	.	.	8.06	.	.	6.0%	.	.
O=C(NN=C1CCCC1)c1[nH]c2ccc(Cl)cc2c1-c1ccccc1	.	.	11.4	.	.	49.5%	.	.
COc1ccc2nc(-c3ccco3)c(-c3ccco3)nc2c1	.	.	5.8	.	.	.	.	32%
O=C(COc1ccc(NC(=O)c2cccs2)cc1)c1ccc(F)cc1	.	.	.	.	.	/	/	/
CSc1nc(O)c(C(c2ccc(O)cc2)c2c(O)nc(SC)[nH]c2=O)c(=O)[nH]1	.	.	.	.	.	/	/	/
NS(=O)(=O)c1cccc(NC(=O)COC(=O)c2cc(-c3ccc(Cl)cc3)nc3ccccc23)c1	.	.	5.6	.	.	14%	.	.
COc1ccc2[nH]c(=O)c(C(c3nnnn3C(C)(C)C)N(Cc3ccco3)CC3CCCO3)cc2c1 (configuration not stated)	.	.	.	.	.	/	.	7.0%
Cc1cc(C)n(CC(=O)N/N=C/c2ccc([N+](=O)[O-])s2)n1	.	.	.	.	.	/	/	/
CCCCc1ccc(/C(C)=N/Nc2cc(N3CCOCC3)nc(C)n2)cc1	.	.	.	.	.	/	/	/
COc1ccc(-c2sc3ccc(OC)cc3c2C#CCCO)cc1	.	.	.	.	.	.	.	.
COc1ccc(OC)c(Nc2nc(N)nc(CSc3nnc(N)s3)n2)c1	.	.	.	.	.	/	/	/
Cc1c(C(=O)N2CCCCC2)c(S(=O)(=O)N2c3ccccc3CC2C)c(C)n1C (configuration not stated)	.	.	.	.	.	/	/	/
CCOc1ccc(S(=O)(=O)N2CCCC(C(=O)Nc3cccc(C)c3)C2)cc1 (configuration not stated)	.	.	.	.	.	/	/	/

Screening results as filed in PubChem.
